Source: paper PMC6593619 (Clinical Pharmacology and Therapeutics, 2019)
Read-outs that look alike come from different tables or passages of the source.

Columns and labels:
[1] = assay type: in vivo, human; conditions: for Relative difference in Cmax C vs. A (95% CI): esomeprazole 3 hours prior vs regorafenib alone; for Relative difference in Cmax B vs. A (95% CI): esomeprazole concomitant vs regorafenib alone; for Cmax (geomean (CV)) / Tmax: plasma; for Cmax (geomean (CV)): CV in %; for Tmax: human, oral, Tmax (median (IQR))
Summary of the method: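 mCRC or GIST patients: regorafenib 120 or 160 mg daily, 14-day loading, 5 days alone or with esomeprazole 40 mg daily (concomitant or 3 h prior); sequence A-B-C or C-B-A. Plasma predose to 24 h on days 21, 49, 77; UPLC-MS/MS. Log Cmax: mixed model (treatment, sequence, phase fixed; subject random), geometric-mean ratio, Bonferroni 97.5% CI. Tmax: Wilcoxon signed rank.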

Toxicity = assay type: in vivo, human; conditions: whole study period
Summary of the method: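 Incidence of toxicity tallied per phase in patients on regorafenib 120 or 160 mg daily, alone or with esomeprazole 40 mg daily; only toxicity new or worsened relative to baseline counted.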

[2] = after oral administration; cited from earlier work
[3] = compared with other TKIs, despite solid dispersion formulation; cited from earlier work
[4] = mCRC, unselected group, third or fourth line; cited from earlier work
[5] = cited from earlier work
[6] = erlotinib combined with omeprazole; cited from earlier work
[7] = phase A: regorafenib alone, 120 mg at steady state
[8] = phase A: regorafenib alone, 120 mg once daily at steady state
[9] = phase B: regorafenib + esomeprazole 40 mg concomitant
[10] = phase B: regorafenib + esomeprazole concomitant
[11] = phase C: regorafenib + esomeprazole 40 mg 3 hours prior
[12] = phase C: regorafenib + esomeprazole 3 hours prior

SMILES | Relative difference in Cmax C vs. A (95% CI) [1] | Relative difference in Cmax B vs. A (95% CI) [1] | Tmax (median (IQR)) [1, 7] | Cmax (geomean (CV)) [1, 8] | Cmax (geomean (CV)) [1, 9] | Tmax (median (IQR)) [1, 10] | Cmax (geomean (CV)) [1, 11] | Tmax (median (IQR)) [1, 12] | further results
CNC(=O)c1cc(Oc2ccc(NC(=O)Nc3ccc(Cl)c(C(F)(F)F)c3)c(F)c2)cc[n+]1[O-] [M‐2] | −9.3% (−38.1 to 32.9%) | −11.0% (−38.7 to 29.1%) | 3.3 (2.0–6.0) hours | 2.9 (72.0) μg/mL | 2.6 (60.9) μg/mL | 2.6 (2.1–3.5) hours | 2.6 (44.2) μg/mL | 3.5 (2.5–6.0) hours | –
NC(=O)c1cc(Oc2ccc(NC(=O)Nc3ccc(Cl)c(C(F)(F)F)c3)c(F)c2)cc[n+]1[O-] [M‐5] | −9.1% (−43.2 to 45.5%) | −10.4% (−34.6 to 22.8%) | 2.6 (1.5–4.0) hours | 1.6 (118.8) μg/mL | 1.4 (132.4) μg/mL | 2.3 (1.5–8.0) hours | 1.4 (107.6) μg/mL | 3.5 (2.5–6.0) hours | –
CNC(=O)c1cc(Oc2ccc(NC(=O)Nc3ccc(Cl)c(C(F)(F)F)c3)c(F)c2)ccn1 [Regorafenib, 4‐[4‐({[4‐chloro‐3‐(trifluoromethyl)phenyl]carbamoyl}amino)‐3‐fluorophenoxy]‐N‐methylpyridine‐2‐carboxamide] | −12.1% (−32.0 to 13.8%) | −16.5% (−34.9 to 7.0%) | – | – | – | – | – | – | Incidence of anorexia ≥ grade 3 (Toxicity): 14%; Incidence of hand/foot skin reaction ≥ grade 3 (Toxicity): 14%; Incidence of hypertension ≥ grade 3 (Toxicity): 64%; Incidence of anorexia (Toxicity; all grades): 71%; Incidence of fatigue (Toxicity; all grades): 71%; Incidence of hand/foot skin reaction (Toxicity; all grades): 64%; Incidence of hypertension (Toxicity; all grades): 71%; Incidence of stomatitis (Toxicity; all grades): 57%; Incidence of hoarseness (Toxicity; all grades, 14 patients): 79%; Pharmacokinetic interaction with esomeprazole ([1]; esomeprazole concomitant or 3 hours prior): did not reveal a significant pharmacokinetic interaction; Tmax ([1]; 120 mg, phase A: regorafenib alone, 120 mg at steady state): 2.5 h; Tmax [1, 10]: 2.5 h; Tmax [1, 12]: 3 h; Time of maximum concentration (Tmax) [2]: 3 to 4 h; Solubility [3]: low solubility; Median overall survival increase compared with placebo [4]: 1.4 months; Basic predicted pKa [5]: around 2
C#Cc1cccc(Nc2ncnc3cc(OCCOC)c(OCCOC)cc23)c1 [erlotinib] | – | – | – | – | – | – | – | – | Decrease in systemic exposure [6]: 46%
